# The list is not random: actives were taken first. Their share in the collection is about 3.7%.
# Kir21 inh: inhibitors of mouse Kir2.1 inward-rectifier potassium channel. HEK293-Kir2.1, FluxOR thallium flux fluorescence; hits give low values. B-score at 10 µM. hit rate 0.85% among 310,000. AID 1672, 2009;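 active means fluorescence ratio B-score at or below minus 3 SD of library scores, with starting-brightness B-score within 2 SD, cut at about -4.2 in these data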;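 further: channel flux triggered by added potassium and thallium sulfate stimulus; B-score of peak minus minimum fluorescence over baseline after thallium stimulus; more negative B-score means stronger Kir2.1 block with less thallium influx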
# KCNQ1 inh: inhibitors of human KCNQ1 channel, primary screen, cell-based, thallium flux, high-throughput | B-score at 10 µM | hit rate 1.3% among 310,000 | Potassium voltage-gated channel subfamily KQT member 1 (Homo sapiens), P51787 | CHO-K1 KCNQ1, FluxOR thallium flux fluorescence; hits give high values;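 active means compounds whose thallium flux B-score, printed positive for inhibition, exceeds three library SD while starting fluorescence stays within three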;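 further: channel opened by potassium depolarization with thallium stimulus after 20 min compound exposure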
# KCNQ1 act: potentiators or activators of KCNQ1 channel, primary screen, cell-based, thallium flux, high-throughput | hit rate 0.35% among 310,000 | B-score at 10 µM | Potassium voltage-gated channel subfamily KQT member 1 (Homo sapiens), P51787 | CHO-K1 KCNQ1, thallium flux FluxOR fluorescence; hits give high values;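 active means fluorescence ratio B-score, a plate-corrected score, at least three library SD, with initial intensity B-score within 5 SD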
#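 Material: CHO-K1 cells stably expressing KCNQ1. Medium: assay buffer for compound exposure, DMSO matched across wells. Reagent: K+/Tl+ depolarizing stimulus. Compound dosing: single-concentration screen. Times: 37 °C overnight plating, 90-min dark dye load, 20-min compound pretreatment. Technique: FluxOR Tl+ flux fluorescence.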
# hERG rescue: hERG rescue from dofetilide block, primary screen, cell-based, CHO-hERG, FluxOR thallium flux, dofetilide IC70; dofetilide IC70 present; activation (rescue from dofetilide block), less the hit threshold, % at 10 µM; hit rate 0.51% among 310,000;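 active means activation above the mean of controls blocked by dofetilide plus 5 SD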;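 further: thallium influx through hERG after potassium depolarization seen as dye fluorescence rise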
# KCNK9 block: KCNK9 potassium channel inhibitors, primary screen, HEK293 cells, thallium flux; Potassium channel subfamily K member 9 (Homo sapiens), Q9NPC2; FluxOR thallium flux fluorescence; hits give low values; B-score at 10 µM; hit rate 1.2% among 310,000;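 active means ratio B-score over 3 SD below the library mean, with starting fluorescence within 5 SD of its mean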;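 further: negative B-score means less thallium flux so channel inhibition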
# KCNK3 block: human KCNK3 channel inhibitors, primary screen, CHO cells, FluxOR thallium flux, B-score; Potassium channel subfamily K member 3 (Homo sapiens), O14649; FluxOR fluorescence; hits give low values; B-score at 10 µM; hit rate 0.84% among 340,000;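 active means B-score under library mean minus 4 SD, starting fluorescence ratio at most library mean plus 5 SD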;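 further: more negative B-score means stronger inhibition of thallium flux through KCNK3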
# KCNK3 inh conf: retest of human KCNK3 channel inhibitors, confirmation, CHO cells, FluxOR thallium flux, triplicate | shares compounds with KCNK3 block | FluxOR fluorescence; 0% buffer, 100% carvedilol maximal block | ratio percent of control, % at 10 µM | hit rate 99% among 2,400 | AID 651638, 2012;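 active means ratio percent of control, averaged over triplicates, above buffer control mean plus 5 SD, cut at about 64% in these data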;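 further: ratio is the fluorescence rise from min to max over baseline after thallium stimulus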
# KCNK3 uninduced: thallium flux inhibition in non-induced cells, primary screen, counter-screen for KCNK3 inhibitor project, cell-based, non-induced KCNK3 line, FluxOR thallium, triplicate | hit rate 40% among 2,400 | thallium flux ratio (lower = more inhibition) at 10 µM | AID 651747, 2012 | non-induced KCNK3 parental cells; hits give low values | shares compounds with KCNK3 block;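 active means thallium flux ratio, averaged over three wells, more than 5 SD below the buffer control mean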;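 further: host cells are CHO cells without KCNK3 induction; ratio is peak minus trough fluorescence over baseline then normalized to buffer controls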
# Numbers without * were called inactive; i = inactive; x = no result shown.
SMILES,Kir21 inh,KCNQ1 inh,KCNQ1 act,hERG rescue,KCNK9 block,KCNK3 block,KCNK3 inh conf,KCNK3 uninduced
COc1nc2ccccc2nc1N1CCN(c2ccc(F)cc2)CC1,-0.05,i,i,-1.4,i,-9.82*,112.7*,i
Cc1ccc(C(C)C)c(OCCN)c1,-0.6,i,i,-3.8,i,i,x,x
NC(=O)c1cc[n+](Cc2ccccc2Cl)cc1,0.82,i,i,-3.0,i,i,x,x
Oc1ccccc1/C=N/c1c(-c2ccco2)nc2ccccn12,0.33,i,i,-17.1,i,-9.74*,94.7*,i
O=C(NC1CC1)c1cccc(NC(=O)c2cn3ccccc3n2)c1,x,x,x,x,x,-12.4*,60.3*,i
CCc1nc2c(c(=O)[nH]1)C1(CCCC1)Cc1ccccc1-2,1.02,i,i,0.3,i,i,x,x
S=C1NCCc2ccc(Cl)cc2C1c1ccccc1Cl (stereo not drawn),-0.84,i,i,-5.7,-6.73*,-11.1*,123.0*,i
O=C(N1CCCC1)C12CC3CCC(CC(C3)C1)C2,0.76,i,i,-10.9,i,-11.7*,85.7*,i
CNC(=S)N/N=C/c1c(C(=O)OC)cnn1-c1ccc(F)cc1F,0.44,i,i,-2.9,i,i,x,x
COc1cc(/C=C2\SC(c3ccc(C)cc3)=NC2=O)ccc1O,-0.1,i,i,-3.7,i,-9.37*,142.0*,0.099*
COc1cc(C(=O)Nc2cccc(-c3nnc(-c4ccco4)o3)c2)ccc1OC(C)=O,0.94,i,i,-13.7,i,-9.52*,113.3*,i
O=C(COc1cccc2ccccc12)N1c2ccccc2CCc2ccccc21,-0.57,i,i,-21.9,i,-12.7*,119.7*,0.151*
FC(F)(F)c1ccccc1NC(=S)Nc1cccc(Cl)c1,-0.63,8*,i,-10.5,i,-9.64*,93.3*,i
CCOC(=O)c1sc(NC(=O)C(CC)OC(=O)C(CC(C)C)NC(=O)c2ccccc2)nc1C (stereo not drawn),0.22,i,i,-11.3,i,-10.6*,108.0*,i
CCc1ccc(CN(C)C(=O)C2=CC=CN3CCS(=O)(=O)N=C23)cc1,x,x,x,x,x,i,x,x
O=[N+]([O-])c1ccc(C2CCCC/C2=N/OCc2ccccc2F)c([N+](=O)[O-])c1 (stereo not drawn),-2.91,12*,i,-19.5,i,-8.72*,121.3*,i
CCOC(=O)n1cnc2nc(N)nc(SC)c21,x,x,x,x,x,i,x,x
CCCCN(C(=O)COc1ccc(C)cc1OC)c1c(N)n(CCC)c(=O)[nH]c1=O,-0.26,i,i,-12.0,i,i,x,x
CC1C(=O)N2CCCc3cc(NC(=O)C(=O)NCCc4ccccc4)cc1c32 (stereo not drawn),0.24,i,i,-9.0,i,i,x,x
CN(Cc1ccccc1)c1oc(COc2ccccc2F)nc1C#N,-0.45,i,i,-11.3,i,-13.2*,115.3*,0.144*
CCOC(=O)C1CCN(c2ncnc3c(C)csc23)CC1,0.28,i,i,-4.1,i,i,x,x
O=C(Nc1sc2c(c1C(=O)O)CCC2)C(=O)N1CCOCC1,0.02,i,i,-13.0,i,i,x,x
CCC/C(O)=C1\C(=O)CC(C)(C)CC1=Nc1cccc([N+](=O)[O-])c1,0.12,i,i,-6.9,i,i,x,x
Cc1ccc(NC(=O)CNc2cccc(S(=O)(=O)N3CCCCC3)c2)cc1F,-3.24,i,i,-17.1,-7.63*,i,96.3*,i
Cc1ccc(NC(=O)CN2C(=O)NC(Cc3ccccc3)C2=O)cc1Cl (stereo not drawn),x,x,x,x,x,i,x,x
O=C(Nc1ccccc1N1CCOCC1)C1(c2ccc(Cl)cc2)CCC1,-1.59,i,i,-12.4,i,-11.2*,100.0*,i
O=C(CN(c1ccccc1)S(=O)(=O)c1ccccc1[N+](=O)[O-])Nc1cccnc1,0.36,i,i,-2.5,i,i,x,x
Cc1sc2ncnc(N3CCC(C(=O)Oc4cccc(Cl)c4Cl)CC3)c2c1C,0.67,i,i,-1.4,-8.09*,-9.14*,96.3*,i

# Assay outcomes (PubChem BioAssay)
